Shown are actives, neighbours in structure and some others; about 2.9% of the full set was active somewhere.
SIRT5 inh – SIRT5 desuccinylase inhibitors, primary screen, biochemical, fluorescence imaging, single point, set 5; NAD-dependent protein deacylase sirtuin-5, mitochondrial (Homo sapiens), Q9NXA8; Purified SirT5, succinyl-peptide AMC, trypsin-coupled fluorescence; inhibition, % at 15 µM; 330,000 compounds, 1.1% hits; AID 652115, 2013; in the data active = inhibition above about 15%; inconclusive = no clear call, values can overlap the other calls
Target sequence (Q9NXA8 whole entry, looked up): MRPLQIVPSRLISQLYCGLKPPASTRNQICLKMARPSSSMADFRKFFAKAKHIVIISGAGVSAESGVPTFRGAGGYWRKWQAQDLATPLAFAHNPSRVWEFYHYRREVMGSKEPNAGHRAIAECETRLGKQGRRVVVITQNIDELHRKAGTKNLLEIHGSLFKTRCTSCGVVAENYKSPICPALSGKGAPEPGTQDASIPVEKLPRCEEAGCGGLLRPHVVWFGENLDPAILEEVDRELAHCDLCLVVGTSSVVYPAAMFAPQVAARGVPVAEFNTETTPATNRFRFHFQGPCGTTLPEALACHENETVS
E-sel inducer – E-selectin induction in HUVECs, primary screen, imaging, HUVEC, immunofluorescence imaging, single point; P16581; normalized: neutral wells 0, TNF-alpha wells 100; activation, % at 7.58 µM; 260,000 compounds, 0.37% hits; AID 686992, 2013;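 active = mean E-selectin-positive cell signal at least 10% of the positive control, reached in at least 60% of replicates, without over 20% cell loss; inconclusive = no rule given, readout overlaps actives, possibly toxicity-flagged; inactive = the rest, including those meeting only one limit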
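Material: HUVEC primary endothelial cells; Amount: 3,000 cells per well; Dosing: single concentration; Medium: EGM-2 growth medium on 0.1% gelatin-coated wells; Read-out basis: percent E-selectin-positive cells; Signal: immunofluorescence imaging; Control set: TNF-alpha, DMSO.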
DENV2 CPE – inhibitors of DENV2 cytopathic effect, primary screen, cell-based, plate reader, single concentration; DENV2-infected cells, cytopathic effect rescue; CPE inhibition, % at 9.99 µM; 350,000 compounds, 1.7% hits; AID 651640, 2012; in the data active = CPE inhibition above about 20%, passing the limit was not always enough; inconclusive = no clear call, values can overlap the other calls; tested in BHK-21 cells;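 note: 0% = median of neutral control wells and 100% = median of positive control wells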
An asterisk follows results filed as active.

Screening COc1ccc([C@H]2CN(CCc3ccccc3)C(=O)[C@@H]2CC(=O)Nc2ccccc2)cc1 returned SIRT5 inh 18*, E-sel inducer 0 and DENV2 CPE -4.
For CCC(CO)Oc1cc(NCc2cccc(O)c2)c2ncn(C(C)C)c2c1 (configuration not stated) the results were E-sel inducer 0 and DENV2 CPE -7.
Screening COc1ccc(CC(=O)NCC2CCCN(Cc3ccc(OC(F)(F)F)cc3)C2)cc1 (configuration not stated) returned SIRT5 inh 21* and DENV2 CPE 20*.
COc1cc(Cl)cc(/C=N\NC(=O)c2ccc3c(c2)OCO3)c1O was read as SIRT5 inh 2, E-sel inducer 1 and DENV2 CPE -9.
`COc1ccc(S(=O)(=O)N(C)C[C@@H]2Oc3ccc(NC(=O)CCC(F)(F)F)cc3C(=O)N([C@H](C)CO)C[C@H]2C)cc1` gave SIRT5 inh 34*, E-sel inducer 0 and DENV2 CPE -2.
Cc1ccccc1OCCCCN1CCCCC1 was read as SIRT5 inh 2 and DENV2 CPE 34*.
O=C(Cn1[nH]c(=O)c2ccccc2c1=O)OCC(=O)c1ccccc1 was read as SIRT5 inh -3, E-sel inducer 0 and DENV2 CPE 11.
For CN(Cc1ccccc1)C(=O)COC(=O)c1cncc(Br)c1 the results were SIRT5 inh 17*, E-sel inducer 2 and DENV2 CPE -1.
Screening CC(=O)N(C)C[C@H]1Oc2cc(C3=CCCC3)ccc2S(=O)(=O)N([C@H](C)CO)C[C@@H]1C returned SIRT5 inh -2, E-sel inducer 0 and DENV2 CPE 3.
For CC(C)N=C(N)N=C(N)Nc1ccc(Cl)cc1 the results were SIRT5 inh -2, E-sel inducer 0 and DENV2 CPE 7.
COc1ccc(/C=C/C(=O)Nc2ccc(S(=O)(=O)N3CCOCC3)cc2)c(OC)c1 was read as SIRT5 inh -3, E-sel inducer 0 and DENV2 CPE 3.
`C/C(=N/NC(=O)c1ccoc1C)c1cccc(NC(=O)C(F)(F)F)c1` gave E-sel inducer 0.
COc1ccc(C=C2OC(=O)C(C(C)=O)=C2O)cc1 was read as SIRT5 inh 11, E-sel inducer 0 and DENV2 CPE 1.
Screening O=S(=O)(c1ccccc1F)N1CC[C@@H]2[C@H]1c1cc(-c3cccc(F)c3)ccc1N[C@@H]2CO returned E-sel inducer 0.
For O=C(NN(Cc1ccccc1)Cc1ccccc1)c1ccccc1 the results were E-sel inducer 0 and DENV2 CPE 7.
`O=C(O)c1ccc(N/N=C/C=C/c2ccc([N+](=O)[O-])o2)cc1` gave SIRT5 inh 15*, E-sel inducer 21 and DENV2 CPE 1.
For COc1ccc2c3c([nH]c2c1)[C@@H](CO)N(C(=O)C1CCOCC1)CC31CN(Cc2nccs2)C1 the results were SIRT5 inh 4, E-sel inducer 0 and DENV2 CPE -7.
`COc1ccc(NC(=O)Nc2ccc3c(c2)C(=O)N([C@@H](C)CO)C[C@H](C)[C@H](CN(C)Cc2ccc(-c4ccccc4)cc2)O3)cc1` gave SIRT5 inh 20*, E-sel inducer 0 and DENV2 CPE -8.
`COc1ccc(S(=O)(=O)N(C)C[C@H]2OCCCC[C@H](C)Oc3ccc(NS(=O)(=O)c4cccs4)cc3C(=O)N([C@@H](C)CO)C[C@@H]2C)cc1` gave SIRT5 inh 1, E-sel inducer 0 and DENV2 CPE 10.
`COc1cc(C(=O)NCCN2CCN(C(=O)c3cc(OC)c(OC)c(OC)c3)CC2)cc(OC)c1OC` gave SIRT5 inh 29*, E-sel inducer 0 and DENV2 CPE 14.
Screening CC(C)N1CCN(Cc2cnc(-c3ccccc3)s2)CC1CCO (configuration not stated) returned SIRT5 inh 22* and DENV2 CPE 4.
Screening N#Cc1ccccc1S(=O)(=O)N1CCN(CC(=O)NC(=O)NC2CCCCC2)CC1 returned SIRT5 inh -5 and DENV2 CPE -4.
Screening C[C@H](CO)N1C[C@H](C)[C@H](CN(C)S(=O)(=O)c2ccccc2)OCCCC[C@H](C)Oc2ccc(NC(=O)Nc3ccc(F)cc3)cc2C1=O returned SIRT5 inh -1, E-sel inducer 0 and DENV2 CPE 22*.

Screening results: PubChem, Broad Institute
